Where “and” joins values, the source holds several entries; their conditions need not be identical. Identical values can stand only once. About 1,200 (48%) of roughly 2,500 compounds were called active.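 Rule for the calls: active = mean activation above the low control average plus 3 SD, as set in the primary screen (cut at about 12% in these data); inactive = the rest.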 The set was probably picked from earlier hits. The list shows a part of the results. A structure can be active in one record and inactive in another.
Target: Troponin I, cardiac muscle (Homo sapiens) + Troponin T, cardiac muscle (Homo sapiens) + Troponin C, slow skeletal and cardiac muscles (Homo sapiens) (UniProt P19429+P45379+P63316)
Test: calcium sensitizers of cardiac thin filaments – biochemical, IANBD-TnC fluorescence, triplicate, confirmation (AID 504383);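 note: 0% = DMSO at 0.472 mM calcium and 100% = DMSO at 2.9 mM calcium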
Details: IANBD-labeled cardiac RTF, Ca2+ sensitivity fluorescence; at 7.2 µM; stronger effect = higher value; scaled from EC20 to saturating calcium; tested at EC20 calcium, 0.472 mM
In short: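 Assay system: labelled regulated thin filament protein complex; schedule: 15 min compound incubation with filaments at 25 °C; benchmarks: low control EC20 calcium, high control EC100 calcium; reagent: Ca2+ 0.472 mM, EC20 level; doses: one dose, 7.2 µM nominal; evaluation: fluorescence gain scaled between EC20 and EC100 calcium controls; signal: filament fluorescence intensity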

Row | Structure (SMILES) | activation
1 | Cc1ccc(/C=C/C(=O)Nc2cccc3cccnc23)o1 | 20.6% (active)
2 | COc1ccccc1-c1sc2ccccc2c1-c1ccc(Br)nc1 | -1.06% (inactive)
3 | COc1ccccc1/C=C/C=C1\Oc2c(ccc(O)c2CN(C)C)C1=O | 24.3% (active)
4 | CN1CCC2(CC1)C1CN(C)CC=C1C(C#N)=C(N)C2(C#N)C#N (configuration not stated) | 1.95% (inactive) and 33.7% (active)
5 | O=C(Nc1ccc(Cl)c(Cl)c1)Nc1ccc([N+](=O)[O-])cn1 | 28.5% (active)
6 | CCN1CC=C2C(C#N)=C(N)C(C#N)(C#N)C(CCc3ccccc3)C2C1 (configuration not stated) | 11.4% (inactive)
7 | Cc1cccc(/C=C2/SC(=O)N(Cc3ccccc3)C2=O)n1 | 47.1% (active)
8 | C=CCOc1ccc(/C=C2\SC(=Nc3cccnc3)NC2=O)cc1 | 6.73% (inactive)
9 | O=C1c2cccc3c([N+](=O)[O-])ccc(c23)C(=O)N1Cc1cccnc1 | 3.03% (inactive)
10 | Nc1c(C(=O)C2CC2)sc2nc(-c3ccccc3)cc(C(F)(F)F)c12 | 30.1% (active)
11 | Cc1cc(/C=C2\NC(=S)N(C)C2=O)ccc1N1CCCC1 | 26.1% (active)
12 | CCOCCn1c(CN2CCN(CC)CC2)nc2c1c(=O)n(C)c(=O)n2C | 66% (active)
13 | CC(C)OC(=O)c1c2c(n3ccccc13)C(=O)c1ccccc1C2=O | 9.36% (inactive)
14 | CCn1c(SCC(=O)c2ccc(Cl)cc2)nnc1C(C)C | 13.2% (active)
15 | Cc1cc(C)c2c(=O)n(-c3ccccc3)[nH]c2n1 | 10.3% (inactive)
16 | CCn1cc(/C=C/C(=O)Nc2c(C)nn(Cc3ccccc3C)c2C)cn1 | 7.35% (inactive)
17 | N#Cc1ccc(S(=O)(=O)NC2CCN(Cc3ccccc3)CC2)cc1 | 9.61% (inactive)
18 | COc1ccc(C(=O)c2sc3nc(C)cc(-c4cccs4)c3c2N)cc1OC | 4.99% (inactive)
19 | CCN(CC)c1ccc2cc(-c3nc4ccccc4n3C)c(=O)oc2c1 | 6.19% (inactive)
20 | O=C1/C(=C/c2ccc(N3CCCC3)cc2)NC(=S)N1C1CC1 | 1.84% (inactive)
21 | Cc1cccc(C)c1NC(=O)CNC(=O)Cc1ccc(Br)cc1 | 10.9% (inactive)
22 | CC(C)CCNC(=O)c1ccc2c(SCC(=O)O)c3c(nc2c1)CCC3 | 35.4% (active)
23 | COc1cc(/C=C(\C#N)c2nc3ccccc3s2)ccc1OCC(=O)Nc1ccccc1 | 92.9% (active)
24 | COc1ccc(-n2c(O)c(/C=N/NS(=O)(=O)c3ccc(C)cc3)c3ccccc3c2=O)cc1OC | 46% (active)
25 | CC(=O)c1ccc2c(c1)c(C#N)c1ccccc1[n+]2[O-] | 174% (active)

Row | Structure (SMILES) | activation
26 | Cc1ccc(S(=O)(=O)N2CC(C(=O)O)=CC[C@H]2c2ccc(Cl)cc2)cc1 | 4.74% (inactive)
27 | CCCN1C(=O)/C(=C/C=C2\N(CC)c3ccccc3C2(C)C)SC1=S | 3.85% (inactive)
28 | COc1cc(/C=C2\N=C3CCCCCN3C2=O)ccc1O | 4.57% (inactive)
29 | Cc1ccc(N=Cc2sc(O)c3ccccc23)cc1 | 7.98% (inactive)
30 | Cc1cc(O)c(CN(C)C)c2c1C(=O)/C(=C/c1ccco1)O2 | 8.55% (inactive)
31 | Cc1cc(/C=C2/NC(=O)N(Cc3ccccc3F)C2=O)c(C)n1C | 25.1% (active)
32 | COc1cc(N2CCCC2)c(OC)cc1/C=C(/C#N)c1cccc(Br)c1 | 8.22% (inactive)
33 | CC(C(=O)NNS(=O)(=O)c1cccc(C(F)(F)F)c1)n1nnc(N2CCOCC2)n1 (configuration not stated) | 5.72% (inactive)
34 | O=C1c2c(O)cc(O)cc2O[C@@]12c1c(cc(O)c3c1O[C@H](c1ccc(O)cc1)[C@@H](O)C3)O[C@@H]2c1ccc(O)cc1 | 5.77% (inactive)
35 | COc1ccccc1NS(=O)(=O)c1cc([N+](=O)[O-])ccc1N/N=C/c1c(C)[nH]c2ccccc12 | 27.9% (active)
36 | CC1CN(CCCCOc2ccc3ccccc3c2)CC(C)O1 (configuration not stated) | 7.54% (inactive)
37 | O=C(NCc1ccccc1Cl)c1ccc2nc[nH]c2c1 | 6.6% (inactive)
38 | CCOC(=O)/C(C#N)=C\C=C1C=CN(C)C=C1 | 8.19% (inactive)
39 | Cn1cccc1/C=C1\SC(=S)N(NC(=O)c2ccc(Cl)cc2)C1=O | 16.8% (active)
40 | CCOc1cccc(NC(=O)/C(C#N)=C\c2cn(CC(=O)O)c3ccccc23)c1 | 7.03% (inactive)
41 | CCOc1ccc(NC(=O)/C(C#N)=C\c2ccc(N3CCCC3)c(C)c2)cc1 | 1.35% (inactive)
42 | COc1cc([C@@H]2[C@H]3CN(C)CC=C3C(C#N)=C(N)C2(C#N)C#N)cc2c1OCO2 | 4.84% (inactive)
43 | O=C(Oc1ccc2c(c1)O/C(=C\c1ccncc1)C2=O)c1ccccc1 | 104% (active)
44 | CC1=Nc2ccccc2/C1=C\c1nc(-c2ccc(C(F)(F)F)cc2)oc1O | 7.9% (inactive)
45 | CSc1nnc(-c2ccc(S(=O)(=O)N3CCCC3)cc2)n1C | -0.41% (inactive)
46 | O=C1OCC/C1=C\c1ccccc1O | 3.58% (inactive)
47 | Cc1cc[n+](-c2[nH]c(=O)sc2/C=N/NC([S-])=Nc2ccccc2)cc1C | 6.12% (inactive)
48 | O=C(C1=NN(c2ccccc2)C2C(=O)N(c3ccccc3Cl)C(=O)C12)c1ccccc1 (configuration not stated) | 13.6% (active)
49 | Cc1onc(-c2ccccc2Cl)c1C(=O)N(Cc1ccc(N(C)C)cc1)C(C)C | 12% (active)
50 | Fc1ccc(C2=CC(c3ccc(Br)o3)n3ncnc3N2)cc1 (configuration not stated) | 5.63% (inactive)

Row | Structure (SMILES) | activation
51 | O=C(NCc1cccnc1)/C(=C\c1ccc(-c2ccc(Cl)c(Cl)c2)o1)S(=O)(=O)c1ccccc1 | 5.91% (inactive)
52 | FC(F)(F)c1cccc(-c2nc(COc3ccc(Cl)cc3Cl)no2)c1 | 5570% (active)
53 | CC1CCCCC1NS(=O)(=O)CCNC(=O)c1ccccc1 (configuration not stated) | 1.54% (inactive)
54 | O/C(=C\c1nc2ccccc2[nH]1)c1cccs1 | 2.34% (inactive)
55 | O=C(O)c1ccc(O)c(O)c1 | 7.5% (inactive)
56 | O=C(O)/C=C/C(=O)NCc1csc2ccccc12 | 278% (active)
57 | O=[N+]([O-])c1cc(-c2nc(-c3ccncc3)no2)ccc1Cl | 7.62% (inactive)
58 | CC1(C(=O)Nc2nnc(SCc3ccccc3)s2)Cc2ccccc2C(=O)O1 (configuration not stated) | 22.1% (active)
59 | Cc1nnc(NC(=O)c2sc3nc(-c4cccs4)cc(C(F)(F)F)c3c2N)s1 | 9.99% (inactive)
60 | CC(=O)N(C(C)=O)N1C(=O)c2cccc3c(N4CCOCC4)ccc(c23)C1=O | 10.5% (inactive)
61 | CCOCCCNC(=S)NCCCNc1nc2c(C)cc(C)cc2cc1C#N | 7.25% (inactive)
62 | O=C(N/N=C/c1cc(Cl)cc(Cl)c1O)c1ccncc1 | 17.9% (active)
63 | CCOC(=O)/C(=C\C=C1/Sc2ccccc2N1CC)C(C)=O | 20% (active)
64 | COc1cc2c(cc1OC)-c1cc3ccc4c(c3c[n+]1CC2)OCO4 | 15.6% (active)
65 | CN(C)S(=O)(=O)c1ccc(C(=O)Oc2cc(=O)[nH]c3ccccc23)cc1 | 10.2% (inactive)
66 | CCOC(=O)Cc1csc(NC(=O)c2sc3nc4cc(C)ccc4cc3c2N)n1 | 71.2% (active)
67 | O=c1oc2c3c4c(cc2c(C(F)(F)F)c1CCN1CCOCC1)CCCN4CCC3 | 4.32% (inactive)
68 | CC(=O)C1=C(O)CCCC1=NCc1nc2ccccc2[nH]1 | 2.38% (inactive)
69 | Cc1sc(NC(=O)CSc2nnc(C(C)C)n2C)c(C#N)c1C | 80.6% (active)
70 | COc1cc(/C=C(\C#N)c2nc3ccccc3[nH]2)ccc1O | 6.21% (inactive)
71 | COc1ccc2[nH]c3c(c2c1)CCN1C(=O)C(CC(=O)NCCCn2ccnc2)C[C@H](C(=O)N2CCCCC2)[C@@]31C (some centres not stated) | 6.39% (inactive)
72 | COc1cc(/C=C/C(=O)/C=C(O)/C=C/c2ccc(O)c(OC)c2)ccc1O | 287% (active)
73 | CN1CCc2c(sc(/N=C/c3cccs3)c2C(N)=O)C1 | 2.64% (inactive)
74 | COC(=O)C1=C(CSc2nc3c(cc2C#N)CN(C)CC3)OC(N)=C(C#N)C1c1ccccc1F (configuration not stated) | 10.6% (inactive)
75 | Cc1ccc(C2C3CN(C(C)C)CC=C3C(C#N)=C(N)C2(C#N)C#N)cc1 (configuration not stated) | 9.22% (inactive)

Row | Structure (SMILES) | activation
76 | Cc1nc2oc(C(=O)c3ccccc3)c(N)c2c2c1COC(C)(C)C2 | 744% (active)
77 | Cc1ccc(NC(=O)c2cc(C(=O)c3cc(Cl)ccc3O)cn(-c3ccc(C)cc3)c2=O)cc1 | 15.1% (active)
78 | Cc1oc(-c2cc3c(cc2Cl)OCO3)nc1CN1CCCC(C(=O)N2CCOCC2)C1 (configuration not stated) | 447% (active)
79 | O=C(NCc1ccccc1)C1(c2cccc(F)c2)CCCC1 | 6.54% (inactive)
80 | Cc1nc([N+](=O)[O-])c(Sc2nc3ccccc3n2C)n1Cc1ccccc1 | 46.8% (active)
81 | c1ccc2c(c1)CN1CCCC1=N2 | 3.94% (inactive)
82 | N=c1n(Cc2ccccc2)c2ccccc2n1CC(O)c1ccco1 (configuration not stated) | 29.1% (active)
83 | CC(=O)Oc1ccc2c(c1)Oc1cc(OC(C)=O)ccc1C21OC(=O)c2ccccc21 | 49.7% (active)
84 | CCOc1ccc(C2C(C#N)=C(N)SC(N)=C2C#N)c(OCC)c1 | 10% (inactive)
85 | CCOC(=O)c1cnc2c(C)c(Cl)ccc2c1N1CCOCC1 | 80.7% (active)
86 | O=C(NCc1csc2ccccc12)Nc1cc(Cl)cc(Cl)c1 | 7.6% (inactive)
87 | CN1CC=C2C(C#N)=C(N)C(C#N)(C#N)[C@H](c3cccc(Cl)c3)C2C1 (some centres not stated) | 24.5% (active)
88 | COc1ccc(-n2nnnc2SCC(=O)c2cc3ccccc3o2)cc1 | 40.8% (active)
89 | Cc1cc(N2CCN(c3nc(-c4ccc([N+](=O)[O-])cc4)cs3)CC2)c2ccccc2n1 | 14.9% (active)
90 | Cc1nnc(-c2ccccc2)c(=O)n1/N=C/c1c(O)ccc2ccccc12 | 5.78% (inactive)
91 | COc1ccc2ccccc2c1C(O)c1nccn1C (configuration not stated) | 58% (active)
92 | O=C(C1=C[C@@H](c2ccc(Br)cc2)C[C@@H](OCc2ccc(CO)cc2)O1)N1CCN(Cc2ccc3c(c2)OCO3)CC1 | 4.22% (inactive)
93 | CCN(CC)C(=O)C1CCC(CNS(=O)(=O)c2cccc3cccnc23)CC1 (configuration not stated) | 0.91% (inactive)
94 | Cc1cc[n+](-c2[nH]c(=O)sc2/C=N/N=C(\[O-])c2ccccc2)cc1C | 22.1% (active)
95 | COc1ccc(OC(C)C(=O)Nc2cccc(OC)c2)cc1 (configuration not stated) | 7.49% (inactive)
96 | Oc1[nH]c2ccccc2c1N=Nc1ccc(F)cc1 | 109% (active)
97 | COC(=O)Cn1cc(/C=C/c2cc[n+](C)cc2)c2ccccc21 | 16.8% (active)
